One assay deals with Beta-galactosidase (Escherichia coli, UniProt Q8VNN2). Put plainly: Inhibition of Escherichia coli beta-galactosidase by Lineweaver-Burke plot analysis. The gist of the method: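 Kinetics of E. coli β-galactosidase with o-nitrophenyl β-D-galactopyranoside (0.2–5.0 mM) in 100 mM sodium phosphate, pH 7.3, with 1.2 mM MgCl₂ and 100 mM 2-mercaptoethanol, 10 min at 37 °C, borate quench, absorbance at 410 nm. Inhibitor was tested at 0, 0.40, 0.80 and 1.20 mM, and data were analysed by Lineweaver–Burk double-reciprocal plot.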

A further assay relates to Prunus dulcis. Description: Inhibition of almond beta-glucosidase at 4 to 6 mM after 15 mins by visible absorption spectroscopy. Put shortly: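 Almond β-glucosidase (2.0 mU) was incubated with p-nitrophenyl β-D-glucopyranoside (0.5–10.0 mM) in 50 mM sodium acetate, pH 5.6, with or without inhibitor (4.0–6.0 mM) for 15 min at 37 °C. The reaction was stopped with sodium borate, pH 10.0, and absorbance was read at 400 nm.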

Assay [1] concerns the target Beta-galactosidase (Escherichia coli) (UniProt Q8VNN2). Description: Inhibition of Escherichia coli beta-galactosidase assessed as formation of o-nitrophenol at 0.6 to 4 mM after 10 mins by visible absorption spectroscopy.
In assay [2] the target is T1, Exo-1,4-beta-xylosidase xlnD (Aspergillus niger) (UniProt O00089).
T1 sequence (whole entry): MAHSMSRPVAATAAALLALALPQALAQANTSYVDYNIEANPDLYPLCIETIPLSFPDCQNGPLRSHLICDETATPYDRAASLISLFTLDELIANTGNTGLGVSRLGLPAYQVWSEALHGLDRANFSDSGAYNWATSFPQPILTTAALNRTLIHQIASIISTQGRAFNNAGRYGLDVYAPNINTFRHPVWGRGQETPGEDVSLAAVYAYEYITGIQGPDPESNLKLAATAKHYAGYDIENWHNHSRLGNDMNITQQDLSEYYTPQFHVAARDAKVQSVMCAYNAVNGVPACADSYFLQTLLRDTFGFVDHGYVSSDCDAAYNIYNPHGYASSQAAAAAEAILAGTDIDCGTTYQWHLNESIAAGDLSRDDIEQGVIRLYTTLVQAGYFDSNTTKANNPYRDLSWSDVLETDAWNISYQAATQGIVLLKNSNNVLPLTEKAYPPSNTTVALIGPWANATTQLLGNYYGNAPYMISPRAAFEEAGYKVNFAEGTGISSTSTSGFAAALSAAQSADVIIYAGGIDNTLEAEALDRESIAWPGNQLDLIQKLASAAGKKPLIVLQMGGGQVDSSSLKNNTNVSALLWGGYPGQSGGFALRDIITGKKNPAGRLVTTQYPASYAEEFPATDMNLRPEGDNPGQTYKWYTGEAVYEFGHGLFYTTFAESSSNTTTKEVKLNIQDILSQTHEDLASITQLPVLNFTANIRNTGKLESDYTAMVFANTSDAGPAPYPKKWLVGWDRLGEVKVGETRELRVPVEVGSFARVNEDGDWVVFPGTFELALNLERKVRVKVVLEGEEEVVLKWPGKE
Put plainly: Inhibition of Aspergillus niger beta-xylosidase at 10 mM after 15 mins by visible absorption spectroscopy. The gist of the method: (§1)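 A. niger β-xylosidase (0.04 U) was incubated with p-nitrophenyl β-D-xylopyranoside (0.5–10.0 mM) in 50 mM sodium acetate, pH 5.0, with or without inhibitor (2.0–10.0 or 5.0–15.0 mM) for 15 min at 25 °C. The reaction was stopped with 0.2 M sodium borate, pH 10.0, and absorbance was read at 400 nm.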

The target of assay [3] is Beta-galactosidase (Escherichia coli) (UniProt Q8VNN2). Description: Inhibition of Escherichia coli beta-galactosidase assessed as formation of o-nitrophenol at 0.01 to 0.05 mM after 10 mins by visible absorption spectroscopy. The gist of the method: (§2)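 E. coli β-galactosidase (0.3 U) was incubated with o-nitrophenyl β-D-galactopyranoside (0.2–5.0 mM) in 100 mM sodium phosphate, pH 7.3, containing 1.2 mM MgCl₂ and 100 mM 2-mercaptoethanol, with or without inhibitor, for 10 min at 37 °C. The reaction was quenched with 0.2 M sodium borate, pH 10.0, and released o-nitrophenol was read at 410 nm.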

Assay [4] shares this target. Description: Inhibition of Escherichia coli beta-galactosidase assessed as formation of o-nitrophenol at 0.4 to 1.2 mM after 10 mins by visible absorption spectroscopy. Put shortly:
as §2

The target in assay [5] is T1, Exo-1,4-beta-xylosidase xlnD (Aspergillus niger). Put plainly: Inhibition of Aspergillus niger beta-xylosidase at 15 mM after 15 mins by visible absorption spectroscopy. The gist of the method:
as §1

Calls of active or inactive are those of the source. The rule behind the calls is not given here.

Sequence of Beta-galactosidase (Escherichia coli) (Q8VNN2 whole entry, looked up): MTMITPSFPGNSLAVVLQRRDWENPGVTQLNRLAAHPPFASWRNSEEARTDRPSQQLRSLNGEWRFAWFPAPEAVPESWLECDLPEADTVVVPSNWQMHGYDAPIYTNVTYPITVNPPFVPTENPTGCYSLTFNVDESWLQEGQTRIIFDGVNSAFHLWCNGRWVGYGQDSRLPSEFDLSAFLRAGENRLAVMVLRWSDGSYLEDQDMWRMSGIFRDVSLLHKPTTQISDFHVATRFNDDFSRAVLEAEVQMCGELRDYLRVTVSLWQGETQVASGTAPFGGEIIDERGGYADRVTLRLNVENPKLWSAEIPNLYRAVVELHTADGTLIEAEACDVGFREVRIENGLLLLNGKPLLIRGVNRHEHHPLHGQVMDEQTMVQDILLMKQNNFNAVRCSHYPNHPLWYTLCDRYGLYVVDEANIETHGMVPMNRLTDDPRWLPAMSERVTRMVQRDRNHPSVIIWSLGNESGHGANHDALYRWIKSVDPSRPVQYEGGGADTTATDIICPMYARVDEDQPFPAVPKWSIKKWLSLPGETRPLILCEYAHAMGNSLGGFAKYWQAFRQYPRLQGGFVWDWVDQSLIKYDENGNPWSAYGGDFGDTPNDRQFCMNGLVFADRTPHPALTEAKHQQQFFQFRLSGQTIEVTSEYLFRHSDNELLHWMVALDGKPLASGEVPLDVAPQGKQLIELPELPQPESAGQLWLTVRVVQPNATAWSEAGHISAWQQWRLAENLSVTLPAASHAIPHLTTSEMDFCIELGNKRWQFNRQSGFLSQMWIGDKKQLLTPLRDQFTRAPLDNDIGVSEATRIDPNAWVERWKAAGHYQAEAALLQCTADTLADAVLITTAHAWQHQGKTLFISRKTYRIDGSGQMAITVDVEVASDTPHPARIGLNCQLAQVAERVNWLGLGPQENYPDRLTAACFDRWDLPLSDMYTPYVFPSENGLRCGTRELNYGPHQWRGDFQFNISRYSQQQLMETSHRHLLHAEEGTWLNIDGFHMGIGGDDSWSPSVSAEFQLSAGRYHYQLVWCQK
Sequence of Beta-galactosidase (Q8VNN2 whole entry): as the sequence (Q8VNN2 whole entry, looked up) above

What is called Ki is a measure of affinity in units of concentration, obtained from inhibition or displacement. Low readings indicate higher affinity, high ones lower affinity. In turn, `CC(C)O[C@H]1O[C@H](CO)[C@H](S[C@@H]2OC[C@@H](O)[C@H](O)[C@H]2O)C[C@@H]1O` showed a Ki on Beta-galactosidase of 120 µM. Further, the inhibition result (in the assay on Prunus dulcis; in assay [1]; in assay [2]) was “inactive” in each case.
On to `OC[C@H]1O[C@@H](S[C@@H]2CO[C@@H](OCc3ccccc3)[C@@H](O)C2)[C@H](O)[C@@H](O)[C@H]1O`, for which the Ki on Beta-galactosidase was determined as 32 µM. Besides, in assay [3], the result was Active.
With `OC[C@H]1O[C@@H](S[C@@H]2CO[C@@H](OCc3ccccc3)[C@H](O)C2)[C@H](O)[C@@H](O)[C@H]1O`, affinity at Beta-galactosidase was put at a Ki of 800 µM. Besides, in assay [4], the outcome was Active.
For the molecule `CC(C)O[C@H]1O[C@H](CO)[C@H](S[C@@H]2OC[C@@H](O)[C@H](O)[C@H]2O)C[C@H]1O`, at Beta-galactosidase, the Ki was 160 µM. Besides, the inhibition entry (with Prunus dulcis; in assay [5]; in assay [1]) was “inactive” each time.
